Screening results: PubChem, several laboratories
DDE Tn7 FP inh: inhibitors of Tn7 peptide binding to fibrin DD(E), primary screen, biochemical, fluorescence polarization, human fibrin, Tn7 probe. Fibrinogen beta chain (Homo sapiens), P02675. FP displacement of FITC-Tn7 peptide from fibrin DD(E); 0% = median of compound wells per plate. inhibition, % at 8.3 µM. actives 0.13% (n = 370,000). AID 720508, 2013;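 active means inhibition above the mean of compounds falling within the control limits plus 3 SD of them, cut at about 14% in these data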
Target sequence (P02675 whole entry, looked up): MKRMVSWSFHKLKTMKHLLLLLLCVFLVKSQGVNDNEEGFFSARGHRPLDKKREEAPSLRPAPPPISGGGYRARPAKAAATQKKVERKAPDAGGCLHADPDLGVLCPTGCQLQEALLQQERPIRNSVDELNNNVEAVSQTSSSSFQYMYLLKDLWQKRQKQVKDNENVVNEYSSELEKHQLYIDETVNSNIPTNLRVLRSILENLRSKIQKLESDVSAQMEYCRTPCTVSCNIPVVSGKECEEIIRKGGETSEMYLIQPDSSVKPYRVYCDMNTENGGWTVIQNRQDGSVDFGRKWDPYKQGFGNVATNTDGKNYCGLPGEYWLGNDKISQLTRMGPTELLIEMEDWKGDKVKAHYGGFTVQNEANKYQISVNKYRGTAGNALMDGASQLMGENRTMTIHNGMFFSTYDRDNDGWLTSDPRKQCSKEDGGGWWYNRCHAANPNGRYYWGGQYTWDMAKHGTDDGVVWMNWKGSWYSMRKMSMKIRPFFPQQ
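Also added: labelled Tn7 tracer, 0.1 µM; Assay system: human fibrin DD(E) protein; Amount: 2 µM fibrin DD(E); Schedule: 10 min compound pre-incubation, 3 h probe incubation at room temperature; Repeats: one replicate per compound; Read-out basis: percent inhibition; Measured by: fluorescence polarization of the labelled Tn7 tracer.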
Cardio protect: cardioprotection against H2O2-induced cell death, primary screen, uHTS, H9c2 cells, ATPLite luminescence. actives 0.63% (n = 360,000). protection from H2O2 cell death, % at 20 µM. H9c2 cardiomyocytes, H2O2 injury protection, 2 h;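 active means compounds giving at least 50% protection of heart cells from peroxide-induced death in the single-dose screen, raw or plate-pattern-corrected value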
TAG inh: inhibitors of triacylglycerol accumulation, primary screen, cell-based, uHTS, fluorescence, H9c2; H9c2 cells, Nile Red lipid (TAG) fluorescence; cells loaded with 200 µM oleic acid; inhibition, % at 12.5 µM; actives 0.66% (n = 230,000);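 active means pattern-corrected inhibition of lipid staining of at least 50% with the nuclear-stain viability signal not falling by more than 50%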
DDE Tn6 FP inh: inhibitors of Tn6 peptide binding to fibrin DD(E), primary screen, biochemical, fluorescence polarization, human fibrin, Tn6 probe. Fibrinogen beta chain (Homo sapiens), P02675. Fibrin DD(E) TRITC-Tn6 fluorescence polarization displacement. inhibition, % at 8.3 µM. actives 0.21% (n = 370,000). AID 720509, 2013;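 active means inhibition above a per-campaign cutoff: mean of compounds within control limits plus 3 SD, cut at about 15% in these data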
DAGLB inhibitor: DAGLB lipase inhibitors, primary screen, biochemical, fluorescence, HTS; Diacylglycerol lipase-beta (Homo sapiens), Q8NCG7; HEK293T DAGLB membrane lysate, EnzChek fluorogenic substrate; inhibition, % at 5.17 µM; actives 0.059% (n = 340,000); AID 504411, 2011; in the data active means inhibition above about 34%
MT1-MMP act inh: blockers of MT1-MMP proenzyme processing, primary screen, HT1080 RFP-PRO-GFP cells, GFP/RFP fluorescence. actives 0.061% (n = 360,000). GFP/RFP ratio change, % at 20 µM. GFP/RFP ratio fluorescence, overnight; percent of plate control window, DMSO zero. Matrix metalloproteinase-14 (Homo sapiens), P50281;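 active means GFP/RFP ratio change of at least 30% with cell ATP level not reduced by more than half and red fluorescence within 50% of control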
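Assay system – RFP-PRO-GFP reporter HT1080 cells · Compound dosing – single dose of 20 µM compound, 1% DMSO final · Incubation – overnight compound exposure at 37 °C · Measure – GFP/RFP fluorescence ratio · Benchmarks – DMSO wells and RFP-L50D-GFP cells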
DDE Tn6 FP ctr: counter-screen hit for Tn6 peptide-fibrin DD(E) binding disruption. shares compounds with DDE Tn6 FP inh. actives 2% (n = 680). TRITC-Tn6 fluorescence polarization displacement; 0% = median of compound wells, not DMSO. inhibition, % at 8.3 µM;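 active means inhibition above the mean of test compounds lying between the control limits plus 3 SD of those, cut at about 14% in these data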
DDE Tn6 confirm: inhibitors of Tn6 peptide binding to fibrin DD(E), confirmation, biochemical, fluorescence polarization, human fibrin, Tn6 probe; shares compounds with DDE Tn6 FP inh; inhibition, % at 8.3 µM; FP displacement of TRITC-Tn6 peptide from DD(E); 0% = per-plate median of test wells; actives 10% (n = 680); AID 720631, 2013;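 active means inhibition above the mean of compounds lying within the control limits plus 3 SD, cut at about 16% in these data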
Large screens that a line does not name were inactive (follow-up assays come after a bar, where shown). An excerpt weighted towards active compounds, which were near 1.4% of everything screened.

COC(=O)[C@H](CC(C)C)N(Cc1cn(Cc2ccccc2)nn1)S(=O)(=O)c1ccc(F)cc1Br	none (no result: Cardio protect, TAG inh, DAGLB inhibitor, MT1-MMP act inh)
COCCNC(=S)N(C)[C@H]1C[C@H]2c3[nH]c4c(-c5ccc6c(c5)OCO6)cccc4c3CCN2C[C@H]1[C@H](C)O	none (no result: Cardio protect, TAG inh, DAGLB inhibitor, MT1-MMP act inh)
O=C(Nc1ccncc1)c1cc(C2CCCCN2C(=O)CCc2ccccc2)on1 (centres undefined)	DDE Tn6 FP inh 15 (no result: DAGLB inhibitor) | DDE Tn6 FP ctr inactive | DDE Tn6 confirm inactive
O=S1(=O)c2ccc(N3CCN(Cc4ccccc4F)CC3)cc2Oc2ccccc2CN1Cc1cn(Cc2cccc(F)c2)nn1	none (no result: Cardio protect, TAG inh, DAGLB inhibitor, MT1-MMP act inh)
O=C(CSc1nnc(-c2ccccn2)n1-c1ccc(Cl)cc1)Nc1ccc2c(c1)OCCO2	none (no result: Cardio protect, TAG inh, DAGLB inhibitor, MT1-MMP act inh)
O=C(Nc1nc(-c2ccccn2)cs1)c1ccc([N+](=O)[O-])o1	none
CN(C(=O)c1ccccc1-c1ccccc1C(=O)O)c1ccccc1	none
COc1ccc(CC(N)c2csc(NC(=O)NCCc3ccccc3)n2)cc1 (centres undefined)	none (no result: DAGLB inhibitor)
CCN(CC)c1ccc(C(=O)c2ccccc2C(=O)O)c(O)c1	DDE Tn6 FP inh 15 (no result: TAG inh) | DDE Tn6 FP ctr inactive | DDE Tn6 confirm inactive
O=C(CCc1nc2ccccc2c(=O)[nH]1)Nc1cccc(S(=O)(=O)N2CCCCC2)c1	none
COc1ccc(CCC(=O)Nc2nc3c(s2)CN(C)CC3)cc1OC	DDE Tn6 FP inh 83 | DDE Tn6 FP ctr inactive | DDE Tn6 confirm inactive
c1ccc2c(c1)CCN(C1=Nc3cccc4cccc1c34)C2	DDE Tn6 FP inh 18 | DDE Tn6 FP ctr inactive | DDE Tn6 confirm 63
Cc1ccc2c(C)c(C(=O)Nc3ccc(S(N)(=O)=O)cc3)oc2c1C	DDE Tn6 FP inh 26 | DDE Tn6 FP ctr inactive | DDE Tn6 confirm inactive
Cc1cc(C)c(NS(=O)(=O)c2ccccc2)c(C)c1	none
CCn1c(CSc2n[nH]c(N)n2)nc2cc(C(=O)O)ccc21	DDE Tn6 FP inh 29 | DDE Tn6 FP ctr inactive | DDE Tn6 confirm 22
CC1(OC(=O)c2ccco2)C(=O)C=C2C=C(C3CC3)OC=C2C1=O (centres undefined)	DDE Tn6 FP inh 28 | DDE Tn6 FP ctr inactive | DDE Tn6 confirm 18
c1cc(CNc2ccc3c(c2)OCO3)ccn1	DDE Tn6 FP inh 16 | DDE Tn6 FP ctr inactive | DDE Tn6 confirm inactive
COc1cc(NC(=O)CN(C)Cc2cccc(F)c2)c(C)cc1[N+](=O)[O-]	DDE Tn6 FP inh 17 | DDE Tn6 FP ctr inactive | DDE Tn6 confirm inactive
CCCCNC(=O)C[C@H]1C[C@@]2(C(=O)OCC)CCCC3=C2N(CCC3)C1=O	none (no result: Cardio protect, TAG inh, DAGLB inhibitor, MT1-MMP act inh)
COc1cccc(OCC(=O)Nc2ccccc2NC(C)=O)c1	DDE Tn6 FP inh 17 | DDE Tn6 FP ctr inactive | DDE Tn6 confirm inactive
CN(C(=O)c1ccccc1Cl)c1ccccc1	DDE Tn6 FP inh 15 (no result: TAG inh) | DDE Tn6 FP ctr inactive | DDE Tn6 confirm inactive
